Assay outcomes (PubChem BioAssay)
Shown are actives, neighbours in structure and some others; about 1.3% of the full set was active somewhere.
Xi reactivation – activators of inactive X chromosome reactivation, primary screen, imaging, XiGFP fibroblasts, GFP high-content imaging, set 2; 360,000 tested, 0.055% active; activation, % at 7.58 µM; XiGFP mouse fibroblasts, % GFP-positive cells imaging, 3 d; cells co-treated with 5-aza-dC sensitizer; scaled so ellipticine positive control = 100%;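 active means mean normalized replicate activation at least 10% and every replicate at or above 10%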
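material = 68-5-11 XiGFP fibroblast line | medium = DMEM plus 5-aza-dC sensitizer | schedule = 3 days compound exposure | benchmarks = positive control ellipticine, 6 µM final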
CASP6 VEID inh – human caspase-6 inhibitors, primary screen, biochemical, VEID-R110 fluorescence, single point, set 2; P55212; purified caspase-6, Z-VEID-R110 cleavage fluorescence; inhibition, % at 12.5 µM; 350,000 tested, 0.53% active; AID 686996, 2013;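 active means mean inhibition across replicates at least about 35%, with every replicate also reaching that limit, limit read from the data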
S100A4 inh HTS – inhibitors of S100A4-myosin IIA peptide binding, primary screen, biochemical, fluorescence polarization, TAMRA-MyoIIA peptide | Protein S100-A4 (Homo sapiens), P26447 | inhibition, % at 10.7 µM | 360,000 tested, 0.14% active | AID 652163, 2013;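 active means mean inhibition of at least 70% across replicates, with every replicate also reaching that level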
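Test system: S100A4 monomer protein; Medium: HEPES pH 7.2 with CaCl2, KCl, NaCl, DTT, Triton; Probe or stimulus: TAMRA-labelled myosin IIA heavy-chain peptide probe, 5 nM; Doses: one dose per compound; Times: polarization read 5 min after assay mix addition, stable 5–60 min; Benchmarks: neutral control DMSO, positive control TFP.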
RAD54 branch – inhibitors of human RAD54 branch migration, primary screen, biochemical, fluorescence, single point. DNA repair and recombination protein RAD54-like (Homo sapiens), Q92698. RAD54 Holliday junction branch migration, FAM/BHQ fluorescence. inhibition, % at 10.4 µM. 360,000 tested, 0.14% active. AID 602329, 2012;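 active means mean normalized replicate activity at least 40 and at least half of replicates scoring 40 or more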;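 further: inhibitors cause a drop in the FAM fluorescence signal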
Target sequence (Q92698 whole entry, looked up): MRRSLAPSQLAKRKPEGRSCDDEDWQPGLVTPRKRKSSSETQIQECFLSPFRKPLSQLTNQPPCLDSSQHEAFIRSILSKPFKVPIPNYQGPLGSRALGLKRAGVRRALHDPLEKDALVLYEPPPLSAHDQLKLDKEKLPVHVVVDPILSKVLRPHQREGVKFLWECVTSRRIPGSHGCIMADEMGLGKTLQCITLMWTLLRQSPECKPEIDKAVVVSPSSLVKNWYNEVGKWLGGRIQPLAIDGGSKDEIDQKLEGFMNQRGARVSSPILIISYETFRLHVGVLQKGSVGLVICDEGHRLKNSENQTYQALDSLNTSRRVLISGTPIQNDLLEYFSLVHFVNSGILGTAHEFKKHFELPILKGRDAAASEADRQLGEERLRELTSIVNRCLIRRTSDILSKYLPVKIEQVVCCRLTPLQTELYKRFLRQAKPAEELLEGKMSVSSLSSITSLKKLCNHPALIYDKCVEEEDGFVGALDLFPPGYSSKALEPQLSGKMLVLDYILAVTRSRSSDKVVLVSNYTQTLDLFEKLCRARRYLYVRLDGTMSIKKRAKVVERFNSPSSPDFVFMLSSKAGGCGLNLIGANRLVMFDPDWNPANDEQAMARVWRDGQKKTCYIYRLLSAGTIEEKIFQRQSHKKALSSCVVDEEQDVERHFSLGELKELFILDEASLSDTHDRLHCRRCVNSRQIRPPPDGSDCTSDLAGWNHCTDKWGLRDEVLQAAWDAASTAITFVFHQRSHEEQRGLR
RAD52 inh – RAD52 DNA annealing inhibitors, primary screen, biochemical, FRET, single point, set 2; inhibition, % at 18.7 µM; DNA repair protein RAD52 homolog (Homo sapiens), P43351; 360,000 tested, 0.46% active; AID 651710, 2012; recombinant RAD52 DNA annealing, FRET fluorescence;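 active means every replicate showing at least 50% inhibition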
MLL AF4-AF9 inh – inhibitors of AF4 peptide binding to AF9, primary screen, biochemical, AlphaScreen, biotin-AF4 peptide, FLAG-AF9, single point | 350,000 tested, 0.47% active | inhibition, % at 10 µM | Protein AF-9 (Homo sapiens), P42568 | AID 651704, 2012;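 active means every replicate reaching a set inhibition limit, whatever the replicate mean, cut at about 25% in these data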
Hits are given with their value; – = inactive; · = not tested or not shown; + = active, no number.

SMILES	Xi reactivation	CASP6 VEID inh	S100A4 inh HTS	RAD54 branch	RAD52 inh	MLL AF4-AF9 inh
CC(C)NC(=O)NCC[C@@H]1CC[C@@H](NC(=O)CCN2CCCCC2)[C@H](CO)O1	–	–	–	–	–	–
COCC(=O)Nc1ccc2c(c1)[C@@H]1C[C@@H](CC(=O)NCCc3ccccc3)O[C@H](CO)[C@@H]1O2	–	–	–	–	–	–
COc1ccc(C)cc1NS(=O)(=O)c1ccc2c(c1)N(C)CCO2	–	–	83.8	–	–	–
CCCN(C)C[C@H]1OCCCC[C@@H](C)Oc2ccc(NC(=O)Nc3ccc(OC)cc3)cc2C(=O)N([C@@H](C)CO)C[C@H]1C	–	–	–	–	53	–
Cc1ccc(S(=O)(=O)N/N=C\c2ccc(C)o2)cc1	·	40.6	–	·	–	–
COc1ccc(-c2ccc3c(c2)[C@@H]2[C@@H](CCN2Cc2ccccc2F)[C@H](CO)N3)cc1	–	–	–	·	–	26
C[C@@H]1CN([C@@H](C)CO)C(=O)c2cc(N(C)C)ccc2O[C@@H]1CN(C)Cc1ccc(Oc2ccccc2)cc1	–	·	·	·	·	·
COCC#Cc1ccc([C@@H]2[C@@H](CO)N3CCCCN(C(=O)CN(C)C)C[C@@H]23)cc1	–	–	–	–	–	–
COc1ccc(NC(=O)Nc2ccc3c(c2)CC(=O)N([C@H](C)CO)C[C@H](C)[C@@H](CN(C)Cc2ccc(Oc4ccccc4)cc2)O3)cc1	–	–	–	–	67.0	–
CCN1/C(=C/C=C/c2oc3ccc(-c4ccccc4)cc3[n+]2CC)Oc2ccc(-c3ccccc3)cc21	103	–	+	–	–	–
COC(=O)c1ccccc1-c1c2ccc(=N)cc-2oc2cc(N)ccc12	–	–	+	–	–	–
O=C(O)CCCCN1C(=O)/C(=C\c2ccc(OCc3ccccc3)c(OCc3ccccc3)c2)SC1=S	–	72	–	–	–	–
O=C(C[C@H]1C[C@@H]2c3cc(NS(=O)(=O)c4ccccc4)ccc3O[C@@H]2[C@H](CO)O1)NC1CCCCC1	–	–	–	–	–	–
C[C@H](CO)N1C[C@H](C)[C@@H](CN(C)CC2CCCCC2)Oc2ccc(NC(=O)Nc3ccc4c(c3)OCO4)cc2CC1=O	–	–	–	–	–	26
CCCN1/C(=C2/SC(=S)N(CC)C2=O)C=Cc2ccccc21	·	·	·	–	·	·
FC(F)(F)c1cc(CCN2CCNC[C@@H]2Cc2ccccc2)cc(C(F)(F)F)c1	–	–	–	–	–	27
CCn1c(CNC(=O)c2cccs2)n[nH]c1=S	–	–	–	–	–	25
CC(C)(C)Nc1nc(Cl)nc(NCc2ccccc2)n1	–	–	–	–	–	–
CC(C)c1ccc(S(=O)(=O)/N=C2\C=C(NS(=O)(=O)c3ccccc3)C(=O)c3ccccc32)cc1	–	–	–	–	–	–
Cc1cccc(OCCC(=O)NNC(=O)Cn2nc(C)cc2C)c1	–	–	–	–	–	–
O=C(O)CN1C(=O)/C(=C\c2ccccc2OCc2ccc(F)cc2)SC1=S	–	–	–	–	–	–
O=C(O)C1C2C=CC(C2)C1C(=O)Nc1ccc2c(c1)OCCO2 (stereo not given)	·	·	·	–	·	·
CCO/C=C1/C(=O)N(Cc2ccccc2)C(=O)c2ccccc21	–	93.8	–	·	–	–
